BindingDB's records for doi:10.1016/j.bmc.2016.07.028 (Jagiellonian University Medical College, 2016)
Each block holds one compound with its values, some of them ahead of it.

Legend:
Adenosine receptor A2a [1] = biological target: T1, Adenosine receptor A2a (Homo sapiens, UniProt P29274); assay: Antagonist activity at human adenosine receptor A2a expressed in CHO cell membranes assessed as inhibition of NECA-induced cAMP accumulation measured as NECA EC50 at 5 uM incubated for 15 mins in presence of [3H]cAMP by liquid scintillation counting (Rvb = 68 nM)
T1 sequence (P29274 whole entry): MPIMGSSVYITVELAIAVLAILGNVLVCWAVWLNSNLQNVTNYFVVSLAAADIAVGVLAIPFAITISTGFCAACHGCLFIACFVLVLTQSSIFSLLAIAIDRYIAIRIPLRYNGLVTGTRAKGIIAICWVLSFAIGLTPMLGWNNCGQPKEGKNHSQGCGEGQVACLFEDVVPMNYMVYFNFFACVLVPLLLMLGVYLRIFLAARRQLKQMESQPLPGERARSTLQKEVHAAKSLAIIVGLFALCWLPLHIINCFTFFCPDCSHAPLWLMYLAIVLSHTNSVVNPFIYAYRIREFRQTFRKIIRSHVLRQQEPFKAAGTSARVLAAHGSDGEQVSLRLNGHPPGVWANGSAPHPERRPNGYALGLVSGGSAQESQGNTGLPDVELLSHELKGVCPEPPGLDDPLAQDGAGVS
How it was run: (§1)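 Stably transfected CHO cells (human A2A or A2B) grown in DMEM-F12 with 10% FCS at 37 °C, 5% CO2. The cells were seeded at 200,000/well, washed after 24 h and held 2 h in HBSS (pH 7.3) with 1 U/ml adenosine deaminase. Ro20-1724 was added to 40 µM final for 15 min, then NECA dilutions ± one fixed test concentration in 2.5% DMSO, in duplicate.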

Adenosine receptor A2b = biological target: T2, Adenosine receptor A2b (Homo sapiens, UniProt P29275); assay: Antagonist activity at human adenosine receptor A2b expressed in CHO cell membranes assessed as inhibition of NECA-induced cAMP accumulation measured as NECA EC50 at 2 uM incubated for 15 mins in presence of [3H]cAMP by liquid scintillation counting (Rvb = 73 nM); how it was run: as §1
T2 sequence (P29275 whole entry): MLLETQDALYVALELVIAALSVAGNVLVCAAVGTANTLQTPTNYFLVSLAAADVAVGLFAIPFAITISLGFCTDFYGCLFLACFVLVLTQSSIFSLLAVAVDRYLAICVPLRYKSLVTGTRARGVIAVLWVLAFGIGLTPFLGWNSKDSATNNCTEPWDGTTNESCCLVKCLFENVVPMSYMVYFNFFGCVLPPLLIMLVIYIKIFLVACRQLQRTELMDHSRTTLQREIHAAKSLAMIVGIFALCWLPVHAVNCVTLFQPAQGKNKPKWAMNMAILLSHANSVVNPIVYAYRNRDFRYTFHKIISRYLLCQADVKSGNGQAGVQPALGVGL

Adenosine receptor A2a [2] = biological target: T1, Adenosine receptor A2a; assay: Antagonist activity at human adenosine receptor A2a expressed in CHO cell membranes assessed as inhibition of NECA-induced cAMP accumulation measured as NECA EC50 at 7 uM incubated for 15 mins in presence of [3H]cAMP by liquid scintillation counting (Rvb = 77 nM)

- EC50 (Adenosine receptor A2a [1]): 0.46 µM
Compound: CCN(CC)CCOc1ccc(CCN2CCCn3c2nc2c3c(=O)n(C)c(=O)n2C)cc1

- EC50 (Adenosine receptor A2b): 0.335 µM
Compound: CCCCn1c(=O)c2c(nc3n2CCCN3CCc2ccc(OCCN(CC)CC)cc2)n(CCCC)c1=O

- EC50 (Adenosine receptor A2a [2]): 0.302 µM
Compound: Cn1c(=O)c2c(nc3n2CCCN3CCc2ccc(O)cc2)n(C)c1=O [9-(4-hydroxyphenethyl)-1,3-dimethyl-6,7,8,9-tetrahydropyrimido[1,2-a]purine-2,4(1H,3H)-dione]
